Laboratory results published in PMC4201344 (ACS Chemical Biology, 2014).
Positions count from the first letter of the chain named. Entries after “also recorded” stand apart in the source; their conditions may differ.

Key:
[1] = target: GluClβ homomeric receptor, wild type (Caenorhabditis elegans, UniProt Q17328); test: two-electrode voltage clamp, Xenopus laevis oocytes; type: cell-based, C. elegans; conditions: glutamate
[2] = system: GluClβ homomeric receptor, wild type; test: as above; type: cell-based, C. elegans; conditions: high expressing mutants of GluClβ
[3] = target: GluClβ AG-2′,-1′PA (Caenorhabditis elegans, UniProt Q17328, A275P/G276A); test: as above; type: cell-based, C. elegans; conditions: glutamate
[4] = target: GluClβ A2′T (Caenorhabditis elegans, UniProt Q17328, A279T); test: two-electrode voltage clamp, Xenopus laevis oocytes; type: cell-based, C. elegans; conditions: glutamate
In short: (§1)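 C. elegans GluClβ (mammalian codon-optimised) in pGEMhe, mutated by QuikChange; T7 mRNA. […] Voltage clamp at −60 mV in Ca-free ND96, pH 7.5. […] Peak currents taken from baseline, normalised, averaged per concentration, and fit to Hill equation (EC50, nH).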

[5] = target: GluClβ L9′F (Caenorhabditis elegans, UniProt Q17328, L286F); test: as above; type: cell-based, C. elegans; conditions: glutamate
In short: as §1

[6] = target: GluClβ with α signal peptide, T6′S (Caenorhabditis elegans, UniProt Q17328, T283S); test: as above; type: cell-based, C. elegans; conditions: glutamate
In short: as §1

[7] = target: T1, GluClβ with α signal peptide, T6′S, Y156F (Caenorhabditis elegans, UniProt Q17328, T283S/Y182F); test: as above; type: cell-based, C. elegans; conditions: glutamate
T1 sequence (Q17328 23-434 Y182F/T283S): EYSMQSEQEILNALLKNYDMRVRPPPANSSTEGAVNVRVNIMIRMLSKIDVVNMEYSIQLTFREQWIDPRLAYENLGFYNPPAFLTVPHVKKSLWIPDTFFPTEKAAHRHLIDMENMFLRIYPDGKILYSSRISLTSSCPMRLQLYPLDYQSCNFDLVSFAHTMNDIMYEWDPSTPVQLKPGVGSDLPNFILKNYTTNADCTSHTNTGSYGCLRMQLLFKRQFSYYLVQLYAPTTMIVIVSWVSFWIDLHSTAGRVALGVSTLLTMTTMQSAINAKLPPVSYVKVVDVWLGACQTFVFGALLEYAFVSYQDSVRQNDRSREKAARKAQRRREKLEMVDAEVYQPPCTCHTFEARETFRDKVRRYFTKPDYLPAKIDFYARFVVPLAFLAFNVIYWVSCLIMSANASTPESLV
In short: as §1

[8] = target: T2, GluClβ with α signal peptide, T6′S, F96TAG Phe (Caenorhabditis elegans, UniProt Q17328, T283S); test: two-electrode voltage clamp, Xenopus laevis oocytes, nonsense suppression; type: cell-based, C. elegans; conditions: glutamate
T2 sequence (Q17328 23-434 T283S): T1 sequence (Q17328 23-434 Y182F/T283S) with F160Y
In short: (§2)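 Site-specific TAG codon, read by 74mer THG73 tRNA ligated to dCA-acylated amino acid; NVOC removed by 5 min xenon-lamp irradiation just before injection. Oocytes coinjected with 37.5 ng mRNA plus ~1 μg/μL tRNA at 48 and 24 h pre-recording; unacylated 76mer tRNA served as read-through control.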

[9] = target: T3, GluClβ with α signal peptide, T6′S, Y156TAG Phe (Caenorhabditis elegans, UniProt Q17328, T283S/Y182F); test: as above; type: cell-based, C. elegans; conditions: glutamate
T3 sequence (Q17328 23-434 Y182F/T283S): T1 sequence (Q17328 23-434 Y182F/T283S)
In short: as §2

[10] = system: GluClβ T6′S, Y206TAG CN–Phe; test: two-electrode voltage clamp, Xenopus laevis oocytes, nonsense suppression; type: cell-based, C. elegans; conditions: glutamate
[11] = target: GluClβ T6′S, R59E (Caenorhabditis elegans, UniProt Q17328, R85E/T283S); test: two-electrode voltage clamp, Xenopus laevis oocytes; type: cell-based, C. elegans; conditions: glutamate
In short: as §1

[12] = target: GluClβ T6′S, Y206A (Caenorhabditis elegans, UniProt Q17328, T283S/Y232A); test: as above; type: cell-based, C. elegans; conditions: glutamate
In short: as §1

[13] = target: T4, GluClβ T6′S, T203A/Y206F (Caenorhabditis elegans, UniProt Q17328, T229A/T283S/Y232F); test: two-electrode voltage clamp, Xenopus laevis oocytes; type: cell-based, C. elegans
T4 sequence (Q17328 23-434 T229A/Y232F/T283S): T1 sequence (Q17328 23-434 Y182F/T283S) with F160Y, T207A, Y210F

[14] = target: GluClβ T6′S, S126A/Y156F (Caenorhabditis elegans, UniProt Q17328, S152A/T283S/Y182F); test: two-electrode voltage clamp, Xenopus laevis oocytes; type: cell-based, C. elegans; conditions: glutamate
In short: as §1

[15] = system: GluClα T2′A; conditions: otherwise glutamate-insensitive channel; cited from earlier work

Chain of GluClβ T6′S, R59E (Q17328 23-434 R85E/T283S): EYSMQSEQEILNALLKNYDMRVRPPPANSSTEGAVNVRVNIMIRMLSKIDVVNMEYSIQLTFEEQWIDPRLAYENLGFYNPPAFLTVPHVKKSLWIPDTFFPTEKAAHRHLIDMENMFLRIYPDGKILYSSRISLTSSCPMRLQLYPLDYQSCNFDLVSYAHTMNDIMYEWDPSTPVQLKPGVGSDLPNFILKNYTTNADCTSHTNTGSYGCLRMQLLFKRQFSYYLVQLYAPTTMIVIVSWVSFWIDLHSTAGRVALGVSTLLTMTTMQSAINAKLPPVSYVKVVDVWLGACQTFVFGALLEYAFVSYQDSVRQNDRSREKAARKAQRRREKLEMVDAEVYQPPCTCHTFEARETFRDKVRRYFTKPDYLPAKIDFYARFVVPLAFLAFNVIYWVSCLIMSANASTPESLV
Chain of GluClβ A2′T (Q17328 23-434 A279T): as the sequence (Q17328 23-434 R85E/T283S) above, with E63R, A257T, S261T counted along it
Chain of GluClβ AG-2′,-1′PA (Q17328 23-434 A275P/G276A): as the sequence (Q17328 23-434 R85E/T283S) above, with E63R, A253P, G254A, S261T counted along it
Chain of GluClβ T6′S, Y206A (Q17328 23-434 Y232A/T283S): as the sequence (Q17328 23-434 R85E/T283S) above, with E63R, Y210A counted along it
Chain of GluClβ with α signal peptide, T6′S (Q17328 23-434 T283S): as the sequence (Q17328 23-434 R85E/T283S) above, with E63R counted along it
Chain of GluClβ L9′F (Q17328 23-434 L286F): as the sequence (Q17328 23-434 R85E/T283S) above, with E63R, S261T, L264F counted along it
Chain of GluClβ T6′S, S126A/Y156F (Q17328 23-434 S152A/Y182F/T283S): as the sequence (Q17328 23-434 R85E/T283S) above, with E63R, S130A, Y160F counted along it
Chain of GluClβ homomeric receptor, wild type (Caenorhabditis elegans, UniProt Q17328) (Q17328 23-434): as the sequence (Q17328 23-434 R85E/T283S) above, with E63R, S261T counted along it

Structure (SMILES): N[C@@H](CCC(=O)O)C(=O)O [glutamate]
- Hill [1]: 2.5 ± 0.2
- concentration at which rapid desensitization occurs [2]: greater than 100 mM
- Imax [3]: 12–66 μA
- EC50 [4]: abolished glutamate-induced currents; also recorded: no response
- EC50 [5]: constitutively active
- Hill [6]: 2.7 ± 0.2
- EC50 [7]: 15 ± 1 mM
- Hill [7]: 2.3 ± 0.2
- Imax [7]: 1–5 μA
- EC50 [8]: 0.012 ± 0.001 mM
- Hill [8]: 2.8 ± 0.3
- Imax [8]: 0.1–4 μA
- EC50 [9]: 17 ± 1 mM
- Hill [9]: 1.7 ± 0.1
- Imax [9]: 1–4 μA
- EC50 [10]: 19 ± 1 mM
- Hill [10]: 2.8 ± 0.2
- Imax [10]: 0.8–6 μA
- EC50 [11]: nonfunctional; also recorded: no response
- EC50 [12]: no response
- EC50 ([13]; glutamate): 0.21 ± 0.01 mM
- Hill ([13]; glutamate): 2.2 ± 0.1
- Ω ([13]; mutant cycle analysis T203A, Y206F): 1/37
- ΔΔG ([13]; mutant cycle analysis, coupling T203A/Y206F): 2.1 kcal/mol
- EC50 [14]: no response
- glutamate sensitivity [15]: restore glutamate sensitivity
